Source: PubChem BioAssay
The list is not random: actives were taken first. Their share in the collection is about 2.3%.
Rpn11 inh = Rpn11 (human) deubiquitinase inhibition; human 26S proteasome, Ub4-pepOG fluorescence polarization; 20S core pre-blocked with epoxomicin; inhibition, % at 20 µM; 0.59% of 360,000 active;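 active = inhibition at 20 µM, scaled to each plate's controls, above about 33%, limit read from the data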
Target sequence (O00487 whole entry, looked up): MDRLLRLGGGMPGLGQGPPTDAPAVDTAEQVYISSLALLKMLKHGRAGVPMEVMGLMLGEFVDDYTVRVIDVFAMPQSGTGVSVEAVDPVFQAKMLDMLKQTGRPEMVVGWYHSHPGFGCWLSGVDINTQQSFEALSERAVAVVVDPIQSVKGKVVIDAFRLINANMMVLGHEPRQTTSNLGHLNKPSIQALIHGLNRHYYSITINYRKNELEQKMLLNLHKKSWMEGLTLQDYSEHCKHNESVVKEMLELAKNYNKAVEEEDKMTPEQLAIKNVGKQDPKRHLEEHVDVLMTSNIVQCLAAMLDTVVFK
SUMO1-SIM PPI = SUMO1-SIM interaction modulation; 0.33% of 360,000 active; inhibition, % at 20 µM; SUMO1 binding to a labelled peptide, TR-FRET, 1 h; P63165; in the data active = inhibition above about 37%
DNMT1 inh = DNMT1 (human) enzyme inhibition; P26358; DNMT1 molecular beacon, Hinp1I cleavage, fluorescence; inhibition (reported as % activation of signal), % at 10 µM; 0.83% of 360,000 active; AID 588458; in the data active = inhibition above about 50%
Scp-1 inhibitor = Scp-1 (human) phosphatase inhibition; inhibition, % at 20 µM; Recombinant Scp1, phosphopeptide, malachite green phosphate absorbance; Q9GZU7; 0.88% of 340,000 active;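 active = inhibition above about 50% at 20 µM, limit read from the data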;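 note: plate controls were DMSO wells with enzyme for no effect and wells lacking enzyme for full effect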
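Test system: SCP-1 phosphatase catalytic domain, residues 76-261 | Compound dosing: One concentration, 20 µM, with 1.0% DMSO | Schedule: 45 min room-temperature reaction, 5 min colour, 30 min stabiliser | Detection: Absorbance at 630 nm | Read-out basis: % inhibition of SCP-1 phosphate liberation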
STEP block = blocks human striatal-enriched tyrosine phosphatase. recombinant STEP, OMFP fluorogenic substrate, fluorescence. P54829. inhibition, % at 20 µM. 0.25% of 360,000 active;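 active = inhibition at 20 µM, scaled per plate between control wells, above about 37%, limit read from the data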;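 note: 0% = DMSO with enzyme and substrate and 100% = substrate only without enzyme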
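Assay system: isolated STEP enzyme / Timing: 20 min at room temperature, dark / Doses: 20 µM, 1% DMSO / Technique: fluorescence intensity, excitation 480 nm, emission 540 nm / Reagent: fluorogenic phosphatase substrate OMFP at 25 µM final / Measure: percent inhibition scaled to no-enzyme and uninhibited-enzyme controls, plate-pattern corrected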
LMPTP inh = LMPTP (human) inhibition; recombinant LMPTP-A, OMFP fluorogenic substrate, fluorescence intensity; inhibition, % at 20 µM; 0.22% of 360,000 active;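 active = compounds that cut the enzyme signal by at least half of the control window in the single-dose screen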;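 note: plate controls were DMSO wells with enzyme plus substrate for no effect and substrate without enzyme for full effect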
Target sequence (P24666 whole entry, looked up): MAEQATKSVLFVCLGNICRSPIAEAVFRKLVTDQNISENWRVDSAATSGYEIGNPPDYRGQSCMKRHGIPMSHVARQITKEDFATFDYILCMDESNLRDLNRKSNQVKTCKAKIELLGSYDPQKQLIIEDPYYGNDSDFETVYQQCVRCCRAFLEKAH
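Test system: LMPTP-A, protein tyrosine phosphatase of low molecular weight; Input: 0.625 nM enzyme; Incubation: 50 min dark incubation at room temperature; Signal: endpoint fluorescence intensity from OMFP dephosphorylation; Read-out basis: % inhibition versus control wells.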
Scp-1 conf = confirmation of human Scp-1 phosphatase inhibitors; shares compounds with Scp-1 inhibitor; inhibition, % at 20 µM; recombinant SCP-1 catalytic domain, phosphate release, malachite green absorbance; 61% of 2,500 active;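 note: plate controls were DMSO with enzyme for no effect and buffer wells lacking enzyme for full effect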
Scp-1 MG ctr = interferes with malachite green readout, flagging false Scp-1 hits. shares compounds with Scp-1 inhibitor. Colorimetric interference counterscreen, malachite green absorbance 630 nm. apparent inhibition (interference), % at 20 µM. 2,500 tested, under 10 active. AID 540313;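 note: compounds added after enzyme reaction finished so only phosphate colour detection is probed; plate controls were DMSO wells with completed Scp-1 reaction for no effect and substrate wells lacking enzyme for full effect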
Scp-1 Tm shift = Scp-1 (human) binding by thermal shift; AID 540329; Recombinant SCP1, Sypro Orange thermal shift Tm; thermal shift relative to vanadate control, % at 40 µM; 25% of 1,500 active; shares compounds with Scp-1 inhibitor;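 active = substances whose mean melting-temperature shift, as a percentage of the reference inhibitor's shift, reaches about 5.3%, limit read from the data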;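 note: 0% = Tm of DMSO wells and 100% = Tm with sodium orthovanadate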
The depositor's hits bear a star; · = no result given.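 Rule for the calls, unless noted: active = inhibition of at least 30% at 20 µM; inactive = the rest.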

SMILES | Rpn11 inh | SUMO1-SIM PPI | DNMT1 inh | Scp-1 inhibitor | STEP block | LMPTP inh | Scp-1 conf | Scp-1 MG ctr | others
COc1cc(/C=N/NC(=O)c2cccc([N+](=O)[O-])c2)ccc1O | -8 | -15 | 0 | 89* | -5 | -1 | -14 | -13
O=C(N/N=C/C(Cl)=C/c1ccc([N+](=O)[O-])cc1)C(=O)Nc1ccc(C(=O)O)cc1 | 3 | 3 | 46 | 85* | 34 | 22 | 62* | -16 | Scp-1 Tm shift=-3
Cc1ccc(C(C#N)=Cc2ccc3c(c2)OCO3)cc1 | -9 | -13 | 7 | · | -3 | 1 | · | ·
CC1CCN(C(=O)CCc2ccc(S(=O)(=O)NC(C)C)cc2)CC1 | -2 | -2 | -1 | 67* | -3 | -1 | -23 | -21
NC(=O)CSc1nc2ccccc2c(=O)n1-c1ccccc1 | 0 | -3 | 1 | -6 | -2 | -1 | · | ·
COC(=O)[C@H](CC(C)C)N1Cc2cc(OC)cc(OC)c2-c2ccccc2S1(=O)=O | 4 | 14 | 2 | 98* | 0 | 0 | 50* | -26 | Scp-1 Tm shift=-4
COc1ccccc1NC(=O)C1=C(C)NC(SCC(=O)Nc2ccc(C(=O)O)cc2)=C(C#N)C1c1cccs1 (stereo unspecified) | 16 | 7 | 1 | -12 | 2 | -3 | · | ·
C=CCc1cc(/C=C2/NC(=O)NC2=O)cc(OCC)c1O | 4 | -13 | -3 | -11 | 2 | 1 | · | ·
Cn1nnnc1SCC1=C(C(=O)O)N2C(=O)C(NC(=O)Cn3nc(C(F)F)cc3C3CC3)C2SC1 (stereo unspecified) | 6 | 2 | 9 | 56* | 3 | 0 | 61* | -13 | Scp-1 Tm shift=1
Oc1c(Br)cc(/C=N/n2c(-c3ccccc3)n[nH]c2=S)cc1Br | 9 | 21 | 2 | 56* | 12 | 0 | 80* | -11 | Scp-1 Tm shift=9.1*
CCN=C(NC#N)SCc1c(F)cccc1Cl | -7 | 0 | 3 | -1 | 3 | 0 | · | ·
C/C(N)=C(/C#N)C(=O)CSc1nnc(NC(C)C)s1 | -21 | 7 | 37 | 91* | 6 | 17 | 64* | -10 | Scp-1 Tm shift=-2
CC(C)N(C(=O)CSc1nnc(-c2ccc3c(c2)OCO3)n1C)C(C)C | -3 | -3 | 0 | 55* | -1 | 0 | -24 | -19
Cc1ccc(NC2=C/C(=N/S(=O)(=O)c3cccs3)c3ccccc3C2=O)cc1C | 2 | -3 | 43 | 1 | 2 | 2 | · | ·
Cc1nc2ccccc2c2oc(C(=O)N3CCN(C(=O)c4ccco4)CC3)cc12 | 2 | 0 | 2 | 7 | 2 | 0 | · | ·
COc1ccc(-n2nnc3c(=O)n(CC(=O)Nc4cc(C)on4)cnc32)cc1OC | -8 | 6 | 1 | -6 | -3 | -1 | · | ·
Cc1ccc(C(C)C)c(OCC(=O)OCC(=O)c2c(N)n(C)c(=O)n(C)c2=O)c1 | -3 | 1 | 3 | -3 | 2 | 0 | · | ·
CC1=CC(C)(C)[N+](C)(C)c2ccccc21 | 3 | 4 | -2 | 72* | -2 | -1 | 2 | -9
Cn1c(=O)oc2cc(S(=O)(=O)N3CCCC(C(=O)NC4CCCc5ccccc54)C3)ccc21 (stereo unspecified) | 6 | 2 | -3 | -12 | 0 | 1 | · | ·
COc1ccc(Cl)c2sc(N(CCN(C)C)C(=O)C3=COCCO3)nc12 | 0 | -1 | 0 | 91* | 0 | 0 | -13 | -12
CCOC(=O)c1ccc2c(c1)nc(COc1ccc(OC)cc1)n2CC | 1 | 0 | -2 | 0 | 0 | 1 | · | ·
